In ChEMBL document CHEMBL3739334, “Spiroindole Alkaloids and Spiroditerpenoids from Aspergillus duricaulis and Their Potential Neuroprotective Effects” (J Nat Prod, 2015) one finds IC50, inhibition and Activity data, which are given here for twelve compounds.

Structures are written as SMILES. A value given as a limit tells only on which side of the number the result lay.

For data set [1], the target named is T1, Amyloid-beta precursor protein (Homo sapiens, UniProt P05067). Briefly: Inhibition of amyloid beta (1 to 42 residues) (unknown origin) aggregation after 24 hrs by thioflavin T assay. The method in brief: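 Aβ1−42 was dissolved in DMSO as a 1 mg/mL stock, then incubated at 20 μM with a range of sample concentrations for 24 h at 37 °C. Thioflavin T was added to 3 μM, and fluorescence was read 30 min later (ex 442 nm, em 485 nm). Aβ alone served as control. Run in triplicate; IC50 is the mean.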

Data set [2] has as its target T1, Amyloid-beta precursor protein. Put plainly: Inhibition of amyloid beta (1 to 42 residues) (unknown origin) aggregation at 100 uM after 24 hrs by thioflavin T assay.
The nature of data set [3]: Cytotoxicity against rat PC12 cells. It is filed as cell-based. As to conditions: pc-12.

T1 sequence (P05067 whole entry, the tested form may be a part): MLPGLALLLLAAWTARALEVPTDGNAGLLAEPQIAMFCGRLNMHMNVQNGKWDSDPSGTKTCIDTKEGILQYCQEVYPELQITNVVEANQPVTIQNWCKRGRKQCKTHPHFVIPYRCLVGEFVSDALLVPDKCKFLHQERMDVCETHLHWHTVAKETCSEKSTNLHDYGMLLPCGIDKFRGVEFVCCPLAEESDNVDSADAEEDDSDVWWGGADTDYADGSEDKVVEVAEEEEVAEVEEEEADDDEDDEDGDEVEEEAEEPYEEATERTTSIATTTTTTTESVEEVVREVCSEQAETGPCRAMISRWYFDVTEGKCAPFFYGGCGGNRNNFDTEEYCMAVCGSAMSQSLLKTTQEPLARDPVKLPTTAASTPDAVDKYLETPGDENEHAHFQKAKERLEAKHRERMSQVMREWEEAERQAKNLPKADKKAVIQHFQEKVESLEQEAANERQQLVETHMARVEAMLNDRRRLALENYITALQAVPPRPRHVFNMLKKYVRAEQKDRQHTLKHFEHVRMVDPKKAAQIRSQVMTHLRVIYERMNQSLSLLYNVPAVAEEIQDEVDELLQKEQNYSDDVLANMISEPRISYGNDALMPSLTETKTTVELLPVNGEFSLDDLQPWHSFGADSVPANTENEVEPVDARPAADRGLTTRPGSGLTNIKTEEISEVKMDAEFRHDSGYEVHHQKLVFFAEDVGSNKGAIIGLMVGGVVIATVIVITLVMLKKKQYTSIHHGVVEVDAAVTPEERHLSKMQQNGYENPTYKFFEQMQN

One may read the IC50 as the concentration at which inhibition is half-maximal. Low readings indicate higher potency, high ones lower potency. Broadly, the inhibition is the relative decrease from the control value, in per cent. Read a low inhibition as little suppression. `C[C@@H]1C[C@@]23C[C@H]4C(C)(C)[C@@]5(C[C@]4(CN2C1=O)NC3=O)C(=O)Nc1c5ccc2c1C=CC(C)(C)O2` gave an IC50 in data set [1] of 244 µM. In data set [2], the inhibition turned out to be 30%. In the case of `CC(=O)O[C@H]1CC(=O)OC(C)(C)[C@@H]2CC[C@]3(C)[C@H](CC=C(C)[C@@]34C[C@]3(OC(C)=C(C)C3=O)C(=O)O4)[C@@]12C`, the concentration for half-maximal inhibition (IC50) in data set [1] is greater than 300 µM. Still for that read-out and setting: then `CC1=CC[C@@H]2[C@@]3(C)[C@@H](O)CC(=O)OC(C)(C)[C@@H]3CC[C@@]2(C)[C@]12Cc1c(c(C)c(C)oc1=O)O2`, with greater than 300 µM; and `CC1=CC[C@@H]2[C@@]3(C)C=CC(=O)OC(C)(C)[C@@H]3CC[C@@]2(C)[C@]12Cc1c(c(C)c(C)oc1=O)O2`, with greater than 300 µM.

In data set [1], `C[C@H]1CN2C[C@]34C[C@@]5(C(=O)Nc6c5ccc5c6C=CC(C)(C)O5)C(C)(C)[C@@H]3C[C@@]2(C1)C(=O)N4C` gave an IC50 of 204 µM. The compound also displayed an inhibition in data set [2] of 30%. In data set [3], the Activity entry is listed as “Toxic”.

Compound `CN1C(=O)[C@@]23CCC(=O)N2C[C@@]12C[C@@]1(C(=O)Nc4c1ccc1c4C=CC(C)(C)O1)C(C)(C)[C@@H]2C3` returned an IC50 in data set [1] of 187 µM. Further, the inhibition in data set [2] was found to be 30%. Taken in the same sequence, the figures for `C[C@H]1CN2C[C@]34C[C@@]5(C(=O)Nc6c5ccc5c6OC=CC(C)(C)O5)C(C)(C)[C@@H]3C[C@@]2(C1)C(=O)N4C` were 269 µM and 30%. Compound `O=C(/C=C/c1ccc(O)c(O)c1)O[C@H](Cc1ccc(O)c(O)c1)C(=O)O` [ROSMARINIC ACID] displayed an IC50 in data set [1] of 71.9 µM. Regarding `C[C@@H]1C[C@@]23C[C@H]4C(C)(C)[C@@]5(C[C@]4(CN2C1=O)N(C)C3=O)C(=O)Nc1c5ccc2c1C=CC(C)(C)O2`, the IC50 in data set [1] is greater than 300 µM. In the case of `C[C@@H]1C[C@@]23C[C@H]4C(C)(C)[C@@]5(C[C@]4(CN2C1=O)NC3=O)C(=O)Nc1c5ccc2c1OC=CC(C)(C)O2`, the IC50 in data set [1] was greater than 300 µM.

`CC1(C)C=Cc2cc(C(=O)O)ccc2O1` came in with an IC50 in data set [1] greater than 300 µM.

In turn, `C[C@@H]1C[C@@]23C[C@H]4C(C)(C)[C@@]5(C[C@]4(CN2C1=O)N(C)C3=O)C(=O)Nc1c5ccc2c1OC=CC(C)(C)O2` gave an IC50 in data set [1] greater than 300 µM.
